Measured values taken from ChEMBL document CHEMBL4219132, “Sulfamic acid promoted one-pot synthesis of phenanthrene fused-dihydrodibenzo-quinolinones: Anticancer activity, tubulin polymerization inhibition and apoptosis inducing studies” (Bioorg Med Chem, 2018).

These molecules were tested on A549 (assay: Cytotoxicity against human A549 cells assessed as cell growth inhibition after 48 hrs by MTT assay). Conditions: A549, 48 h.
Assay type: functional, cell-based
Summary of the method: (§1)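 MTT assay. Cells were seeded at 1×10^4 per well in their medium with 10% FBS and allowed 24 h at 37 °C. Compound diluted in medium was added alongside a vehicle control and left for 48 h. MTT (0.5 mg/mL) was then added for 4 h, formazan dissolved in DMSO, and absorbance read at 570 nm. IC50 is the concentration inhibiting 50% of cells.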

Going from `COc1cccc(C2CC(=O)Nc3c2c2cc(OC)c(OC)cc2c2cc(OC)c(OC)cc32)c1` (stereo not drawn) to `COc1ccc(C2CC(=O)Nc3c2c2cc(OC)c(OC)cc2c2cc(OC)c(OC)cc32)cc1` (stereo not drawn), the IC50 falls from over 20 µM to 8.94 µM.

`COc1cc2c3c(c4cc(OC)c(OC)cc4c2cc1OC)C(c1cccs1)CC(=O)N3` (stereo not drawn) and `COc1cc2c3c(c4cc(OC)c(OC)cc4c2cc1OC)C(c1ccc(F)cc1)CC(=O)N3` (stereo not drawn) are within 1.5-fold of each other in IC50: 8.5 µM for the first, 6.29 µM for the second.

First: COc1cc2c3c(c4cc(OC)c(OC)cc4c2cc1OC)C(c1cccc2ccccc12)CC(=O)N3 (stereo not drawn)
Second: COc1cc2c3c(c4cc(OC)c(OC)cc4c2cc1OC)C(c1ccc(C(C)C)cc1)CC(=O)N3 (stereo not drawn)
The IC50 of the first is 1.7-fold higher: 14.7 µM for the first, 8.84 µM for the second.

Compared with `COc1ccc(C2CC(=O)Nc3c2c2cc(OC)c(OC)cc2c2cc(OC)c(OC)cc32)cc1OC` (stereo not drawn), `COc1cc2c3c(c4cc(OC)c(OC)cc4c2cc1OC)C(c1ccc2c(c1)OCCO2)CC(=O)N3` (stereo not drawn) is 1.9-fold higher in IC50: 4.09 µM for the first, 7.95 µM for the second.

`COc1cc2c3c(c4cc(OC)c(OC)cc4c2cc1OC)C(c1cccc(C(F)(F)F)c1)CC(=O)N3` (stereo not drawn) was tested, and the IC50 was 5.03 µM.

What follows are molecules tested on HT-29 (assay: Cytotoxicity against human HT-29 cells assessed as cell growth inhibition after 48 hrs by MTT assay). Conditions: HT-29, 48 h.
Assay type: functional, cell-based
Summary of the method: as §1

First: COc1cccc(C2CC(=O)Nc3c2c2cc(OC)c(OC)cc2c2cc(OC)c(OC)cc32)c1 (stereo not drawn)
Second: COc1ccc(C2CC(=O)Nc3c2c2cc(OC)c(OC)cc2c2cc(OC)c(OC)cc32)cc1 (stereo not drawn)
The IC50 of the first is higher: over 20 µM for the first, 16.7 µM for the second.

`COc1cc2c3c(c4cc(OC)c(OC)cc4c2cc1OC)C(c1cccs1)CC(=O)N3` (stereo not drawn) and `COc1cc2c3c(c4cc(OC)c(OC)cc4c2cc1OC)C(c1ccc(F)cc1)CC(=O)N3` (stereo not drawn) are within 1.5-fold of each other in IC50: 18.9 µM for the first, 17.4 µM for the second.

`COc1cc2c3c(c4cc(OC)c(OC)cc4c2cc1OC)C(c1cccc2ccccc12)CC(=O)N3` (stereo not drawn) and `COc1cc2c3c(c4cc(OC)c(OC)cc4c2cc1OC)C(c1ccc(C(C)C)cc1)CC(=O)N3` (stereo not drawn) are within 1.5-fold of each other in IC50: 18.4 µM for the first, 16 µM for the second.

First: COc1ccc(C2CC(=O)Nc3c2c2cc(OC)c(OC)cc2c2cc(OC)c(OC)cc32)cc1OC (stereo not drawn)
Second: COc1cc2c3c(c4cc(OC)c(OC)cc4c2cc1OC)C(c1ccc2c(c1)OCCO2)CC(=O)N3 (stereo not drawn)
The IC50 of the first is lower: 12.2 µM for the first, over 20 µM for the second.

`COc1cc2c3c(c4cc(OC)c(OC)cc4c2cc1OC)C(c1cccc(C(F)(F)F)c1)CC(=O)N3` (stereo not drawn) showed an IC50 of 18.7 µM.

The molecules below were run on PC-3 (assay: Cytotoxicity against human PC3 cells assessed as cell growth inhibition after 48 hrs by MTT assay). Conditions: PC-3, 48 h.
Assay type: functional, cell-based
Summary of the method: as §1

First: COc1cccc(C2CC(=O)Nc3c2c2cc(OC)c(OC)cc2c2cc(OC)c(OC)cc32)c1 (stereo not drawn)
Second: COc1ccc(C2CC(=O)Nc3c2c2cc(OC)c(OC)cc2c2cc(OC)c(OC)cc32)cc1 (stereo not drawn)
The IC50 of the first is higher: over 20 µM for the first, 19.1 µM for the second. The second is the more potent here.

Going from `COc1cc2c3c(c4cc(OC)c(OC)cc4c2cc1OC)C(c1cccs1)CC(=O)N3` (stereo not drawn) to `COc1cc2c3c(c4cc(OC)c(OC)cc4c2cc1OC)C(c1ccc(F)cc1)CC(=O)N3` (stereo not drawn), the IC50 falls from over 20 µM to 19.9 µM.

`COc1cc2c3c(c4cc(OC)c(OC)cc4c2cc1OC)C(c1ccc(C(C)C)cc1)CC(=O)N3` (stereo not drawn) and `COc1ccc(C2CC(=O)Nc3c2c2cc(OC)c(OC)cc2c2cc(OC)c(OC)cc32)cc1OC` (stereo not drawn) cannot be ordered by IC50: over 20 µM for the first, over 20 µM for the second.

`COc1cc2c3c(c4cc(OC)c(OC)cc4c2cc1OC)C(c1ccc2c(c1)OCCO2)CC(=O)N3` (stereo not drawn) and `COc1cc2c3c(c4cc(OC)c(OC)cc4c2cc1OC)C(c1cccc(C(F)(F)F)c1)CC(=O)N3` (stereo not drawn) are within 1.5-fold of each other in IC50: 18.4 µM for the first, 18.5 µM for the second.

Each molecule was assayed on HCT-116 (assay: Cytotoxicity against human HCT116 cells assessed as cell growth inhibition after 48 hrs by MTT assay). Conditions: HCT-116, 48 h.
Assay type: functional, cell-based
Summary of the method: as §1

`COc1cccc(C2CC(=O)Nc3c2c2cc(OC)c(OC)cc2c2cc(OC)c(OC)cc32)c1` (stereo not drawn) and `COc1ccc(C2CC(=O)Nc3c2c2cc(OC)c(OC)cc2c2cc(OC)c(OC)cc32)cc1` (stereo not drawn) cannot be ordered by IC50: over 20 µM for the first, over 20 µM for the second.

`COc1cc2c3c(c4cc(OC)c(OC)cc4c2cc1OC)C(c1cccs1)CC(=O)N3` (stereo not drawn) and `COc1cc2c3c(c4cc(OC)c(OC)cc4c2cc1OC)C(c1ccc(F)cc1)CC(=O)N3` (stereo not drawn) are within 1.5-fold of each other in IC50: 13.8 µM for the first, 16.2 µM for the second.

Going from `COc1cc2c3c(c4cc(OC)c(OC)cc4c2cc1OC)C(c1cccc2ccccc12)CC(=O)N3` (stereo not drawn) to `COc1cc2c3c(c4cc(OC)c(OC)cc4c2cc1OC)C(c1ccc(C(C)C)cc1)CC(=O)N3` (stereo not drawn), the IC50 rises from 17.2 µM to over 20 µM. The first is the more potent here.

First: COc1ccc(C2CC(=O)Nc3c2c2cc(OC)c(OC)cc2c2cc(OC)c(OC)cc32)cc1OC (stereo not drawn)
Second: COc1cc2c3c(c4cc(OC)c(OC)cc4c2cc1OC)C(c1ccc2c(c1)OCCO2)CC(=O)N3 (stereo not drawn)
The IC50 of the first is lower: 8.12 µM for the first, over 20 µM for the second.

In the case of `COc1cc2c3c(c4cc(OC)c(OC)cc4c2cc1OC)C(c1cccc(C(F)(F)F)c1)CC(=O)N3` (stereo not drawn), the IC50 is reported as 15.4 µM.

Each molecule was assayed on MCF7 (assay: Cytotoxicity against human MCF7 cells assessed as cell growth inhibition after 48 hrs by MTT assay). Conditions: MCF7, 48 h.
Assay type: functional, cell-based
Summary of the method: as §1

`COc1cccc(C2CC(=O)Nc3c2c2cc(OC)c(OC)cc2c2cc(OC)c(OC)cc32)c1` (stereo not drawn) and `COc1ccc(C2CC(=O)Nc3c2c2cc(OC)c(OC)cc2c2cc(OC)c(OC)cc32)cc1` (stereo not drawn) cannot be ordered by IC50: over 20 µM for the first, over 20 µM for the second.

First: COc1cc2c3c(c4cc(OC)c(OC)cc4c2cc1OC)C(c1cccs1)CC(=O)N3 (stereo not drawn)
Second: COc1cc2c3c(c4cc(OC)c(OC)cc4c2cc1OC)C(c1ccc(F)cc1)CC(=O)N3 (stereo not drawn)
The IC50 of the first is higher: over 20 µM for the first, 12.2 µM for the second.

`COc1cc2c3c(c4cc(OC)c(OC)cc4c2cc1OC)C(c1cccc2ccccc12)CC(=O)N3` (stereo not drawn) and `COc1cc2c3c(c4cc(OC)c(OC)cc4c2cc1OC)C(c1ccc(C(C)C)cc1)CC(=O)N3` (stereo not drawn) cannot be ordered by IC50: over 20 µM for the first, over 20 µM for the second.

`COc1ccc(C2CC(=O)Nc3c2c2cc(OC)c(OC)cc2c2cc(OC)c(OC)cc32)cc1OC` (stereo not drawn) and `COc1cc2c3c(c4cc(OC)c(OC)cc4c2cc1OC)C(c1ccc2c(c1)OCCO2)CC(=O)N3` (stereo not drawn) cannot be ordered by IC50: over 20 µM for the first, over 20 µM for the second.

With `COc1cc2c3c(c4cc(OC)c(OC)cc4c2cc1OC)C(c1cccc(C(F)(F)F)c1)CC(=O)N3` (stereo not drawn) the IC50 was over 20 µM.

What follows are molecules tested on DU-145 (assay: Cytotoxicity against human DU145 cells assessed as cell growth inhibition after 48 hrs by MTT assay). Conditions: DU-145, 48 h.
Assay type: functional, cell-based
Summary of the method: as §1

`COc1cccc(C2CC(=O)Nc3c2c2cc(OC)c(OC)cc2c2cc(OC)c(OC)cc32)c1` (stereo not drawn) and `COc1ccc(C2CC(=O)Nc3c2c2cc(OC)c(OC)cc2c2cc(OC)c(OC)cc32)cc1` (stereo not drawn) are within 1.5-fold of each other in IC50: 18.9 µM for the first, 17 µM for the second.

Compared with `COc1cc2c3c(c4cc(OC)c(OC)cc4c2cc1OC)C(c1cccs1)CC(=O)N3` (stereo not drawn), `COc1cc2c3c(c4cc(OC)c(OC)cc4c2cc1OC)C(c1ccc(F)cc1)CC(=O)N3` (stereo not drawn) is lower in IC50: over 20 µM for the first, 11.1 µM for the second.

`COc1cc2c3c(c4cc(OC)c(OC)cc4c2cc1OC)C(c1cccc2ccccc12)CC(=O)N3` (stereo not drawn) and `COc1cc2c3c(c4cc(OC)c(OC)cc4c2cc1OC)C(c1ccc(C(C)C)cc1)CC(=O)N3` (stereo not drawn) are within 1.5-fold of each other in IC50: 16.1 µM for the first, 18.2 µM for the second.

Compared with `COc1ccc(C2CC(=O)Nc3c2c2cc(OC)c(OC)cc2c2cc(OC)c(OC)cc32)cc1OC` (stereo not drawn), `COc1cc2c3c(c4cc(OC)c(OC)cc4c2cc1OC)C(c1ccc2c(c1)OCCO2)CC(=O)N3` (stereo not drawn) is higher in IC50: 13.1 µM for the first, over 20 µM for the second.

In the case of `COc1cc2c3c(c4cc(OC)c(OC)cc4c2cc1OC)C(c1cccc(C(F)(F)F)c1)CC(=O)N3` (stereo not drawn), the IC50 is reported as 6.19 µM.
